What was measured:
[1] = target: D(2) dopamine receptor (Bos taurus) (UniProt P20288)
[2] = target: D(2) dopamine receptor (Bos taurus) (UniProt P20288); assay: Percentage of sites in low affinity form for the agonist in the absence of (Gpp(NH)p); type: functional
[3] = target: D(2) dopamine receptor (Bos taurus) (UniProt P20288); assay: Percentage of sites in low affinity form for the agonist in the presence of (Gpp(NH)p); type: functional
[4] = target: D(2) dopamine receptor (Bos taurus) (UniProt P20288); assay: Binding towards dopamine D2 receptor using [3H]spiroperidol in presence of (Gpp(NH)p)
[5] = target: D(2) dopamine receptor (Bos taurus) (UniProt P20288); assay: Binding towards dopamine D2 receptor using [3H]spiroperidol in the absence of (Gpp(NH)p)
[6] = Ratio of Rh and RL Inhibitor constants in presence of (Gpp(NH)p)
[7] = target: D(2) dopamine receptor (Bos taurus) (UniProt P20288); assay: Percentage of sites in high affinity form for the agonist in the presence of (Gpp(NH)p); type: functional
[8] = target: D(2) dopamine receptor (Bos taurus) (UniProt P20288); assay: Percentage of sites in high affinity form for the agonist in the absence of (Gpp(NH)p; type: functional
[9] = target: D(2) dopamine receptor (Bos taurus) (UniProt P20288); remark: listed apart in the source
[10] = Ratio of Rh and RL Inhibitor constants in absence of (Gpp(NH)p)
[11] = target: D(2) dopamine receptor (Bos taurus) (UniProt P20288); assay: Tested for the ability to enhance the binding of the dopamine D2 receptor agonist N-propylnorapomorphine (NPA) in the presence of (Gpp(NH)p)
Method in brief: (§1)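 High-affinity [³H]NPA (0.05 nM) binding to bovine striatal membranes, 1 h at 22 °C, then GF/B filtration. Compound at 1, 10 or 100 nM, either with 100 μM Gpp(NH)p added directly or after a 2 h, 4 °C preincubation with Gpp(NH)p and washing. Expressed as % of maximal specific binding in Gpp(NH)p-free membranes. Mean ± SEM of five experiments.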

[12] = target: D(2) dopamine receptor (Bos taurus) (UniProt P20288); assay: Tested for the ability to enhance the binding of the dopamine D2 receptor agonist N-propylnorapomorphine (NPA) in the absence of (Gpp(NH)p)
Method in brief: as §1

Sequence of D(2) dopamine receptor (Bos taurus) (P20288 whole entry): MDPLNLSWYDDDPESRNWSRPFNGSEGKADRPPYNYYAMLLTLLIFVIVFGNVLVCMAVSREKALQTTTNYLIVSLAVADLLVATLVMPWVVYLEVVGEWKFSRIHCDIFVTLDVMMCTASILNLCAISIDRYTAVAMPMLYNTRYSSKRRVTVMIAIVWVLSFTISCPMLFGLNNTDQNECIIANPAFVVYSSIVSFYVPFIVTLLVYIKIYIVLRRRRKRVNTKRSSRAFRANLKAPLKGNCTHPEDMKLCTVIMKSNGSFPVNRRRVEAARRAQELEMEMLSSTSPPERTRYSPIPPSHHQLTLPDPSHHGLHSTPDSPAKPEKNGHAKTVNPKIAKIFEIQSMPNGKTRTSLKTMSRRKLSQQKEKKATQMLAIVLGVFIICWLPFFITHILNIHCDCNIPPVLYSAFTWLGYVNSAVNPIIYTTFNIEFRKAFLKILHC

In the case of `NC(=O)CN1CC[C@@H](N2CC(=O)N3CCC[C@H]3C2=O)C1=O`, the KL [1] is reported as 56 nM, the RL [2] is reported as 33% and the RL [3] is reported as 59%. The KH [4] was 0.05 nM, the KH [5] was 0.02 nM and the Ratio [6] was 0.71. It also gave an RH [7] of 42%, an RH [8] of 65% and a KL [9] of 64 nM. It also gave a Ratio [10] of 1.97.

With `CC1(C)N2CCC[C@H]2C(=O)N1[C@@H]1CCN(CC(N)=O)C1=O` the KL [11] was 77 nM, the RL [2] was 34% and the RL [3] was 64%. It also gave a KL [12] of 61 nM, a KH [4] of 0.07 nM and a KH [5] of 0.03 nM. The Ratio [6] was 0.56, the RH [7] was 36% and the RH [8] was 65%. The Ratio [10] was 1.91.

Source: ChEMBL document CHEMBL1127860, “Design, synthesis, X-ray analysis, and dopamine receptor-modulating activity of mimics of the "C5" hydrogen-bonded conformation in the peptidomimetic 2-oxo-3(R)-[(2(S)-pyrrolidinylcarbonyl)amino]-1- pyrrolidineacetamide” (J Med Chem, 1994)
